pEC50: −log10 of the molar value.
What was measured:
[1] = test system: Human immunodeficiency virus 1; assay: Antiviral activity against HIV 1 harboring reverse transcriptase Y188L mutant infected in human MT4 cells assessed as inhibition of virus-induced cytopathic effect after 5 days by MTT assay; type: functional, organism-based; settings: Human immunodeficiency virus 1, MT4, 120 h
[2] = test system: Human immunodeficiency virus 1; assay: Antiviral activity against wild type HIV 1 NL4-3 infected in human MT4 cells assessed as inhibition of virus-induced cytopathic effect after 5 days by MTT assay; type: functional, organism-based; settings: Human immunodeficiency virus 1, NL4-3, MT4, 120 h
MT4 = assay: Ratio of MC1220 CC50 to compound CC50 for human MT4 cells; type: ADME, cell-based
[3] = test system: Human immunodeficiency virus 1; assay: Antiviral activity against multidrug-resistant HIV 1 IRLL98 harboring reverse transcriptase K101Q/Y181C/G190a mutant infected in human MT4 cells assessed as virus-induced cytopathic effect after 5 days by MTT assay; type: functional, organism-based; settings: Human immunodeficiency virus 1, IRLL98, MT4, 120 h
In short: (§1)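 MT-4 cells (NIH AIDS Reagent Program) infected with the mutant HIV-1 strain in the presence of a range of drug concentrations. Mutant strains were from the MRC Centralised Facility for AIDS Reagents; IRLL98 carries K101Q, Y181C and G190A. Viable cells were counted by MTT colorimetry at day 5 post-infection. […] Values are means of at least two experiments.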

[4] = test system: Human immunodeficiency virus type 1 reverse transcriptase (Human immunodeficiency virus 1), Q72547 [L100I]
[5] = test system: Human immunodeficiency virus type 1 reverse transcriptase (Human immunodeficiency virus 1), Q72547 [K103N]; assay: Ratio of MC1220 ID50 to compound ID50 for HIV 1 reverse transcriptase K103N mutant
[6] = test system: Human immunodeficiency virus 1; assay: Ratio of efavirenz EC50 to compound EC50 for wild type HIV 1 NL4-3 infected in human MT4 cells; type: functional
[7] = test system: Human immunodeficiency virus 1; assay: Ratio of ID50 for HIV 1 reverse transcriptase Y188L mutant to ID50 for wild type HIV 1 NL4-3 reverse transcriptase
In short: (§2)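 Recombinant HIV-1 RT (wild type or K103N, L100I, Y181I or Y188L), purified to >95%, at 2-4 nM. RNA-dependent DNA polymerase assay with 0.5 μg poly(rA)/oligo(dT) 10:1 (0.3 μM 3'-OH ends) and 10 μM [3H]dTTP in 8% final DMSO. Initial velocities were taken from aliquots sampled every 2 min. […] The ratio is mutant ID50 over wild-type ID50. Means of at least three experiments.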

[8] = Ratio of TMC120 CC50 to compound CC50 for human MT4 cells; type: ADME, cell-based
[9] = test system: Human immunodeficiency virus type 1 reverse transcriptase (Human immunodeficiency virus 1), Q72547 [Y181I]
[10] = test system: Human immunodeficiency virus type 1 reverse transcriptase (Human immunodeficiency virus 1), Q72547 [K103N]
[11] = test system: Human immunodeficiency virus 1; assay: Antiviral activity against HIV 1 harboring reverse transcriptase K103N mutant infected in human MT4 cells assessed as inhibition of virus-induced cytopathic effect after 5 days by MTT assay; type: functional, organism-based; settings: Human immunodeficiency virus 1, MT4, 120 h
[12] = test system: Human immunodeficiency virus 1; assay: Antiviral activity against HIV 1 harboring reverse transcriptase Y181C mutant infected in human MT4 cells assessed as inhibition of virus-induced cytopathic effect after 5 days by MTT assay; type: functional, organism-based; settings: Human immunodeficiency virus 1, MT4, 120 h; in short: as §1
[13] = test system: Human immunodeficiency virus 1; assay: Ratio of ID50 for HIV 1 reverse transcriptase Y181I mutant to ID50 for wild type HIV 1 NL4-3 reverse transcriptase; in short: as §2
[14] = target: Human immunodeficiency virus type 1 reverse transcriptase (Human immunodeficiency virus 1) (UniProt Q72547)
[15] = Cytotoxicity against human MT4 cells assessed as cell viability by MTT assay; type: cell-based
[16] = test system: Human immunodeficiency virus 1; assay: Ratio of ID50 for HIV 1 reverse transcriptase K103N mutant to ID50 for wild type HIV 1 NL4-3 reverse transcriptase; in short: as §2
[17] = test system: Human immunodeficiency virus 1; assay: Ratio of ID50 for HIV 1 reverse transcriptase L100I mutant to ID50 for wild type HIV 1 NL4-3 reverse transcriptase; in short: as §2
[18] = test system: Human immunodeficiency virus 1; assay: Resistance ratio of EC50 for multidrug-resistant HIV 1 IRLL98 harboring reverse transcriptase K101Q/Y181C/G190a mutant to EC50 for wild type HIV 1 NL4-3 infected in human MT4 cells; type: functional
In short: (§3)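 Fold change is the EC50 against the mutant strain (K103N, Y181C, Y188L or IRLL98) divided by the EC50 against wild-type NL4-3. Both EC50s come from MT-4 cells infected in the presence of a range of drug concentrations, with MTT viability read at day 5. Values are means of at least two experiments.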

[19] = test system: Human immunodeficiency virus 1; assay: Resistance ratio of EC50 for HIV 1 harboring reverse transcriptase K103N mutant infected in human MT4 cells to EC50 for wild type HIV 1 NL4-3 infected in human MT4 cells; type: functional; in short: as §3
[20] = test system: Human immunodeficiency virus 1; assay: Resistance ratio of EC50 for HIV 1 harboring reverse transcriptase Y181C mutant infected in human MT4 cells to EC50 for wild type HIV 1 NL4-3 infected in human MT4 cells; type: functional; in short: as §3
[21] = test system: Human immunodeficiency virus 1; assay: Resistance ratio of EC50 for HIV 1 harboring reverse transcriptase Y188L mutant infected in human MT4 cells to EC50 for wild type HIV 1 NL4-3 infected in human MT4 cells; type: functional; in short: as §3
[22] = Selectivity index, ratio of CC50 for human MT4 cells to EC50 for HIV 1 NL4-3; type: toxicity, cell-based; settings: read-out: Ratio CC50/EC50
In short: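 CC50 from mock-infected MT-4 cells and EC50 against HIV-1 NL4-3 in infected MT-4 cells, both by day-5 MTT viability read-out; index computed as CC50/EC50(NL4-3); means of at least two experiments.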

| SMILES | pEC50 [1] | pEC50 [2] | Ratio (MT4) | pEC50 [3] | ID50 [4] [nM] | Ratio EC50 [6] | Ratio [7] | selectivity ratio [8] | ID50 [9] [nM] | ID50 [10] [nM] | pEC50 [11] | pEC50 [12] | Ratio [13] | ID50 [14] [nM] | CC50 [15] [nM] | Ratio [16] | Ratio [17] | Ratio EC50 [18] | Ratio EC50 [19] | Ratio EC50 [20] | other results |
| --- | --- | --- | --- | --- | --- | --- | --- | --- | --- | --- | --- | --- | --- | --- | --- | --- | --- | --- | --- | --- | --- |
| Cc1c(N)nc(Nc2ccc(C#N)cc2)nc1C(C)c1c(F)cccc1F (stereo not drawn) | 7.56 | 10.10 | 2.5 | 9.09 | 282 | >10 | 10 | > 10 | 1680 | 22 | 7.46 | 7.40 | 120 | 14 | 40500 | 1.6 | 20 | 10 |  |  | Ratio [5]: 23 |
| Cc1c(Cl)nc(Nc2ccc(C#N)cc2)nc1C(C)c1c(F)cccc1F (stereo not drawn) | 7.22 | 8.64 |  | 8.11 | 150 |  | 2.6 |  | 3400 | 71 | 8.64 | 7.36 | 386 | 8.8 | > 13000 | 8.1 | 17 | 3 | 1 | 22 | Ratio EC50 [21]: 30; selectivity ratio [22]: > 5650 |
| Cc1c(N)nc(Nc2ccc(C#N)cc2)nc1Cc1c(F)cccc1F | 6.82 | 9.70 | 2.5 |  | 603 | >10 | 315 | > 10 | 22100 | 90 | 8.09 | 7.15 | 2010 | 11 | 45900 | 8 | 55 |  | 41 | 352 | Ratio EC50 [21]: 756; selectivity ratio [22]: 230000 |

Reference: ChEMBL document CHEMBL1955737, “Diarylpyrimidine-dihydrobenzyloxopyrimidine hybrids: new, wide-spectrum anti-HIV-1 agents active at (sub)-nanomolar level” (J Med Chem, 2011)
